This passage reports growth and Ki results from ChEMBL document CHEMBL2434944, “Novel acetamidothiazole derivatives: synthesis and in vitro anticancer evaluation” (Eur J Med Chem, 2013).

In one assay the test system is RXF 393. Put plainly: Growth inhibition of human RXF393 cells assessed as cell growth at 10^-5 M after 48 hrs by sulforhodamine B assay relative to control. In kind it is functional. Particulars: RXF 393, 48 h, read-out: Activity. In a few lines:
(§1)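 NCI-60 single-dose screen at 10^-5 M. Cells grown in RPMI 1640 with 5% FBS and 2 mM L-glutamine, plated at 5,000–40,000 cells/well according to doubling time, and preincubated 24 h at 37°C, 5% CO2. Compound dissolved in DMSO and added. Exposure 48 h. Adherent cells fixed with cold TCA (10% final), suspension cells with 16% final TCA. Read-out is 0.4% SRB staining, dye solubilised in 10 mM Tris, absorbance at 515 nm. Percent growth is calculated against the time-zero plate and untreated control.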

Another assay concerns SF-539. Put plainly: Growth inhibition of human SF539 cells assessed as cell growth at 10^-5 M after 48 hrs by sulforhodamine B assay relative to control. Particulars: SF-539, 48 h, read-out: Activity. Format: functional. In a few lines:
as §1

Assay [1] can be described thus: Growth inhibition of human NCI-ADR-RES cells assessed as cell growth at 10^-5 M after 48 hrs by sulforhodamine B assay relative to control. Format: functional. Conditions: read-out: Activity. In a few lines:
as §1

For a further assay, the system named is K562. Kind of assay: Growth inhibition of human K562 cells assessed as cell growth at 10^-5 M after 48 hrs by sulforhodamine B assay relative to control. Format: functional. Particulars: K562, 48 h, read-out: Activity. The method in brief: as §1
The next assay relates to PC-3. Put plainly: Growth inhibition of human PC3 cells assessed as cell growth at 10^-5 M after 48 hrs by sulforhodamine B assay relative to control. In kind it is functional. Conditions: PC-3, 48 h, read-out: Activity. The method in brief: as §1
The test system of the next assay is SK-MEL-5. Kind of assay: Growth inhibition of human SK-MEL-5 cells assessed as cell growth at 10^-5 M after 48 hrs by sulforhodamine B assay relative to control. Format: functional. Conditions: SK-MEL-5, 48 h, read-out: Activity. In a few lines: as §1
Assay [2] addresses Epidermal growth factor receptor (Homo sapiens, UniProt P00533). Kind of assay: Inhibition of human EGFR.
The target of a further assay is T1, Cathepsin K (Homo sapiens, UniProt P43235).
T1 sequence (P43235 whole entry): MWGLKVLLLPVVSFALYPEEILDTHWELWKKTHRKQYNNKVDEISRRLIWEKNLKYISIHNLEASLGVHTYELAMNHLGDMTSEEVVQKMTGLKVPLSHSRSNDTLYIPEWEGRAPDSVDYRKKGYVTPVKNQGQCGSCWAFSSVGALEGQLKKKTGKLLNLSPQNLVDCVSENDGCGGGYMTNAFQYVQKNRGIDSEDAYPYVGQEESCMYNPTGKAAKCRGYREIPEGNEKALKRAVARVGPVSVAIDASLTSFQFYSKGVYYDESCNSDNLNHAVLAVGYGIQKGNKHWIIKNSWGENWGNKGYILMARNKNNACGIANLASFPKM
Kind of assay: Inhibition of human cathepsin K.

The next assay relates to SW-620. Put plainly: Growth inhibition of human SW620 cells assessed as cell growth at 10^-5 M after 48 hrs by sulforhodamine B assay relative to control. Format: functional. Conditions: SW-620, 48 h, read-out: Activity. The method in brief: (§2)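 NCI-60 single-dose screen, 10^-5 M final. Cells grown in RPMI 1640 with 5% FBS and 2 mM L-glutamine, seeded at 5,000–40,000 cells/well by doubling time. Preincubated 24 h at 37°C, 5% CO2. Compound in DMSO, diluted in medium with gentamicin, then 48 h exposure. Fixed with cold TCA, SRB stained, A515 read. Percent growth vs untreated control, time-zero plate corrected.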

Another assay concerns IGROV-1. Put plainly: Growth inhibition of human IGROV1 cells assessed as cell growth at 10^-5 M after 48 hrs by sulforhodamine B assay relative to control. Format: functional. Conditions: IGROV-1, 48 h, read-out: Activity. The method in brief:
as §1

The next assay concerns OVCAR-5. Put plainly: Growth inhibition of human OVCAR5 cells assessed as cell growth at 10^-5 M after 48 hrs by sulforhodamine B assay relative to control. In kind it is functional. Particulars: OVCAR-5, 48 h, read-out: Activity. In a few lines: as §1
The next assay concerns UACC-257. Kind of assay: Growth inhibition of human UACC257 cells assessed as cell growth at 10^-5 M after 48 hrs by sulforhodamine B assay relative to control. In kind it is functional. Conditions: UACC-257, 48 h, read-out: Activity. In a few lines:
as §2

In a further assay the test system is MDA-MB-468. Put plainly: Growth inhibition of human MDA-MB-468 cells assessed as cell growth at 10^-5 M after 48 hrs by sulforhodamine B assay relative to control. In kind it is functional. Particulars: MDA-MB-468, 48 h, read-out: Activity. The method in brief: as §1
The test system of a further assay is KM12. Put plainly: Growth inhibition of human KM12 cells assessed as cell growth at 10^-5 M after 48 hrs by sulforhodamine B assay relative to control. Format: functional. Conditions: KM12, 48 h, read-out: Activity. The method in brief:
as §1

For another assay, the system named is A498. Kind of assay: Growth inhibition of human A498 cells assessed as cell growth at 10^-5 M after 48 hrs by sulforhodamine B assay relative to control. Conditions: A498, 48 h, read-out: Activity. In kind it is functional. The method in brief: as §1
Another assay deals with OVCAR-4. Put plainly: Growth inhibition of human OVCAR4 cells assessed as cell growth at 10^-5 M after 48 hrs by sulforhodamine B assay relative to control. Format: functional. Particulars: OVCAR-4, 48 h, read-out: Activity. The method in brief: as §1
The test system of a further assay is HOP-92. Put plainly: Growth inhibition of human HOP92 cells assessed as cell growth at 10^-5 M after 48 hrs by sulforhodamine B assay relative to control. Format: functional. Conditions: HOP-92, 48 h, read-out: Activity. In a few lines: as §1
The next assay concerns RPMI-8226. Kind of assay: Growth inhibition of human RPMI8226 cells assessed as cell growth at 10^-5 M after 48 hrs by sulforhodamine B assay relative to control. Format: functional. Particulars: RPMI-8226, 48 h, read-out: Activity. The method in brief: as §1
Another assay has as its system 786-0. Put plainly: Growth inhibition of human 786-0 cells assessed as cell growth at 10^-5 M after 48 hrs by sulforhodamine B assay relative to control. In kind it is functional. Conditions: 786-0, 48 h, read-out: Activity. The method in brief:
as §1

The test system of the next assay is HT-29. Put plainly: Growth inhibition of human HT-29 cells assessed as cell growth at 10^-5 M after 48 hrs by sulforhodamine B assay relative to control. Format: functional. Conditions: HT-29, 48 h, read-out: Activity. The method in brief:
as §1

In the next assay the test system is NCI-H322M. Put plainly: Growth inhibition of human NCI-H322M cells assessed as cell growth at 10^-5 M after 48 hrs by sulforhodamine B assay relative to control. In kind it is functional. Particulars: read-out: Activity. The method in brief:
as §1

A short description of assay [3]: Growth inhibition of human HCC2998 cells assessed as cell growth at 10^-5 M after 48 hrs by sulforhodamine B assay relative to control. In kind it is functional. Particulars: HCC 2998, 48 h, read-out: Activity. The method in brief:
as §1

The subject of the next assay is OVCAR-8. Kind of assay: Growth inhibition of human OVCAR8 cells assessed as cell growth at 10^-5 M after 48 hrs by sulforhodamine B assay relative to control. In kind it is functional. Particulars: OVCAR-8, 48 h, read-out: Activity. In a few lines: as §1
For the next assay, the system named is HL-60(TB). Kind of assay: Growth inhibition of human HL-60(TB) cells assessed as cell growth at 10^-5 M after 48 hrs by sulforhodamine B assay relative to control. Conditions: HL-60, 48 h, read-out: Activity. Format: functional. The method in brief: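 NCI-60 one-dose screen at 10^-5 M. Cells were grown in RPMI 1640 with 5% FBS and 2 mM L-glutamine and plated at 5,000–40,000 cells/well. They were preincubated 24 h at 37°C under 5% CO2, then exposed for 48 h. Suspension cells were fixed with 80% TCA (16% final) and stained with 0.4% SRB, read at 515 nm. Percent growth is versus untreated control, corrected for time-zero.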

Epidermal growth factor receptor, sequence (P00533 whole entry): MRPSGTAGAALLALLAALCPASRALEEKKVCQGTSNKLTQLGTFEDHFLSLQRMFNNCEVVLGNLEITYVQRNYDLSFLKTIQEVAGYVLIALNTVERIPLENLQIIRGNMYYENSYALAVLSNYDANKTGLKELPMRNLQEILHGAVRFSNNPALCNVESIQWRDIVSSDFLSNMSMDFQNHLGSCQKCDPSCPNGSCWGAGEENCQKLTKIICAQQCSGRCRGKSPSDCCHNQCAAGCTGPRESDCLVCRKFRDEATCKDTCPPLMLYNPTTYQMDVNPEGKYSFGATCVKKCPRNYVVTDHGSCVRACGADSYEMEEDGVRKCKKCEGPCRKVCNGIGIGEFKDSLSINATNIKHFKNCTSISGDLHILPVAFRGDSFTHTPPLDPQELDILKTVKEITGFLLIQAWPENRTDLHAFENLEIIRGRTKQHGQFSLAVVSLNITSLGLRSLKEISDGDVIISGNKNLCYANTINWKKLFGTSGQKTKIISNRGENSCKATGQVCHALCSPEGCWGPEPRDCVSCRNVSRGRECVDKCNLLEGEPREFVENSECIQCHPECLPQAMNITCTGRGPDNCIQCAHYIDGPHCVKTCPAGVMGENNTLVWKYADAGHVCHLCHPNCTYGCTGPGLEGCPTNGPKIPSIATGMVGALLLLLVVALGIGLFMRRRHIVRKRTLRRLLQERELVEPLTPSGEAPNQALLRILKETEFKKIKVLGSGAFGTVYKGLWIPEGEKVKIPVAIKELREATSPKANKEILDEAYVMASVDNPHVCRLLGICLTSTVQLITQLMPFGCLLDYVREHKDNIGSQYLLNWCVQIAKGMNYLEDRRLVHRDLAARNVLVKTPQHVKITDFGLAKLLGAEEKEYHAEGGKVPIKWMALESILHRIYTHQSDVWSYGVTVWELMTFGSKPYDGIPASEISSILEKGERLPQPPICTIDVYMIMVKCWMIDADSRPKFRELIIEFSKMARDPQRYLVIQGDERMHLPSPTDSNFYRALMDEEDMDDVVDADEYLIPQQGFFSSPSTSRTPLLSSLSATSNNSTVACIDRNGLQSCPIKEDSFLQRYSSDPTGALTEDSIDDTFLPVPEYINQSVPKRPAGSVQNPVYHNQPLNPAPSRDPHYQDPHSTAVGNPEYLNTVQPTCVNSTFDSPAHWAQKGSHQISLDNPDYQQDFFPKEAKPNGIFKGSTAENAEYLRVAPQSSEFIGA

In the case of `CC(=O)N1CCN(C(=O)Cn2c(-c3ccc(C)cc3)csc2=N)CC1`, the growth at 10 µM was determined as 94.8% in the assay with RXF 393; 99.9% in the assay on SF-539; 93% in assay [1]; 84.3% with K562; 65.2% in the assay with PC-3; 92.1% in the assay with SK-MEL-5. Further, the growth at 10 µM with SW-620 came out at 97.6%; in the assay with IGROV-1, 103%; in the assay on OVCAR-5, 122%; with UACC-257 it was 102%; in the assay on MDA-MB-468, 94.3%; with KM12 it was 99.4%. Further, the growth at 10 µM with A498 is 80.6%; with OVCAR-4, 97%; with HOP-92 it was 60.9%; in the assay on RPMI-8226, 82.3%; with 786-0 it was 98.8%; in the assay on HT-29 it was 105%. Further, the growth at 10 µM in the assay on NCI-H322M is 108%; in assay [3], 101%; with OVCAR-8 it was 98.4%; in the assay with HL-60(TB) it was 108%. The Ki in assay [2] was 6.09 µM; on Cathepsin K, 24 µM.

On to `Cc1ccc(-c2csc(=N)n2CC(=O)N2CCN(c3ccccc3)CC2)cc1`, for which the growth at 10 µM with RXF 393 is 97.3%; with SF-539 it was 100%; in assay [1], 92.6%; with K562 it was 100%; in the assay on PC-3, 82.1%; with SK-MEL-5 it was 88.2%. For the same molecule, the growth at 10 µM with SW-620 amounted to 105%; with IGROV-1, 93.2%; in the assay with OVCAR-5, 110%; in the assay with UACC-257, 106%; in the assay on MDA-MB-468, 97.6%; in the assay on KM12 it was 104%. The growth at 10 µM with A498 was 92.6%; in the assay on OVCAR-4 it was 88.4%; in the assay with HOP-92 it was 69.2%; in the assay on RPMI-8226, 92.4%; with 786-0, 101%; in the assay with HT-29, 111%. The growth at 10 µM came out at 99.7% with NCI-H322M, 104% in [3], 92.9% in the assay with OVCAR-8 and 127% with HL-60(TB). For the same molecule, the Ki turned out to be 2.97 µM in assay [2] and 10.8 µM on Cathepsin K.
